According to ChEMBL document CHEMBL1140228, “Identification of small molecular weight inhibitors of Src homology 2 domain-containing tyrosine phosphatase 2 (SHP-2) via in silico database screening combined with experimental assay” (J Med Chem, 2008):
Numbering of substitutions follows the chain as printed. Activity calls are given as the source filed them. No cut-off for these calls is given here.

Legend:
[1] = target: T1, Tyrosine-protein phosphatase non-receptor type 11 (Homo sapiens) (UniProt Q06124); assay: Inhibition of GST-tagged SHP2
T1 sequence (whole entry): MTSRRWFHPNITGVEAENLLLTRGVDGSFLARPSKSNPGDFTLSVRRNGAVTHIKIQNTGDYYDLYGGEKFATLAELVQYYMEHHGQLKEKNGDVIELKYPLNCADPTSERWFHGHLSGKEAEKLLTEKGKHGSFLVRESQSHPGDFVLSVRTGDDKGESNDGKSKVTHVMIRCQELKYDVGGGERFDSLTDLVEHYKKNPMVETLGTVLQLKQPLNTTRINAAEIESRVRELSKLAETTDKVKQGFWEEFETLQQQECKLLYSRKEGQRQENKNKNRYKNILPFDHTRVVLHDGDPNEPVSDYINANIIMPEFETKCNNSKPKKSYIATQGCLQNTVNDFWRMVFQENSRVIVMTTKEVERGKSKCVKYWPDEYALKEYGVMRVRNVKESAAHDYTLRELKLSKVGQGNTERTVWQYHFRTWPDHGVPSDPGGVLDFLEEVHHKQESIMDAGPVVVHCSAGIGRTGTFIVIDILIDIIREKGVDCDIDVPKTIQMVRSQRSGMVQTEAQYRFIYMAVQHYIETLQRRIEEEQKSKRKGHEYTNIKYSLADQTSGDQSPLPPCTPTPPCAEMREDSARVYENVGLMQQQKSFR
How it was run: (§1)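 GST-SHP-2 PTP domain (0.5 μg) preincubated 30 min at room temperature with compound or DMSO in 25 mM Tris-HCl pH 7.4, 50 mM NaCl, 5 mM DTT, 2.5 mM EDTA. Orthovanadate (100 μM) served as positive control.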

[2] = target: T2, Tyrosine-protein phosphatase non-receptor type 11 (Mus musculus) (UniProt P35235); assay: Inhibition of SHP2 assessed as blockade of IL3-induced ERK1/ERK2 activation in mouse Ba/F3 cells by immunoblotting; assay type: cell-based; conditions: BaF3
T2 sequence (whole entry): T1 sequence (whole entry) with M450V, A550V, K590R
How it was run: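 Ba/F3 cells deprived of IL-3 for 8 h, treated with compound 1 h before stimulation with IL-3 (2 ng/mL), and harvested at several times. Lysates immunoblotted for phospho-Erk, then stripped and reprobed for pan-Erk as loading control.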

[3] = target: T1, Tyrosine-protein phosphatase non-receptor type 11 (Homo sapiens); assay: Binding affinity to SHP2 PTP domain assessed as quenching of enzyme fluorescence by fluorescence titration assay
How it was run: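 Tryptophan fluorescence quenching of GST-SHP-2 PTP domain held at 3 μM in 20 mM Tris-HCl pH 7.5, titrated with increasing compound. Excitation 295 nm, emission 360–500 nm. Compound-alone fluorescence subtracted. Intensities are relative, not corrected for detector response.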

[4] = tested on: T3, Tyrosine-protein phosphatase non-receptor type 11 (Mus musculus), P35235 [D61G]; assay: Inhibition of EGF-induced SHP2 D61G mutant activation in mouse embryonic fibroblasts by immunocomplex phosphatase assay
T3 sequence (whole entry): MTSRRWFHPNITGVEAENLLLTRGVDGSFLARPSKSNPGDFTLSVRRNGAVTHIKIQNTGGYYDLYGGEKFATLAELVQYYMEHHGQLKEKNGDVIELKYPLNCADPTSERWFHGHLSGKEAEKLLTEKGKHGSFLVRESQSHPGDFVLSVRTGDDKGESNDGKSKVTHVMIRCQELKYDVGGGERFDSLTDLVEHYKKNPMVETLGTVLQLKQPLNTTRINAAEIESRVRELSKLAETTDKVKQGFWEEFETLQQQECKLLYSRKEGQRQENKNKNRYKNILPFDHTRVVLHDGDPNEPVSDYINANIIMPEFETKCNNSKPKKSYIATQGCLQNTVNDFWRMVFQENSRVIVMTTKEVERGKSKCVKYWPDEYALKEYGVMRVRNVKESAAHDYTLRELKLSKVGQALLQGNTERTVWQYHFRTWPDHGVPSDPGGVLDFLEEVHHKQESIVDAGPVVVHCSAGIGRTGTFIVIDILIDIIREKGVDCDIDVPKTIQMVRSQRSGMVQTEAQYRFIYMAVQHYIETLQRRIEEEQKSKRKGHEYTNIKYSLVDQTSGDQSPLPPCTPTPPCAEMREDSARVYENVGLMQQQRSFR
How it was run: (§2)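 WT or SHP-2 D61G/D61G knock-in MEFs starved overnight in serum-free medium, compound (100 μM) for the last 1 h, then EGF 10 min (50 ng/mL in methods, 20 ng/mL in legend). RIPA lysates (500 μg) immunoprecipitated with anti-SHP-2, washed in HNTG, then assayed by malachite green phosphatase assay.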

[5] = target: T1, Tyrosine-protein phosphatase non-receptor type 11 (Homo sapiens); assay: Inhibition of GST-tagged SHP2 at 100 uM; how it was run: as §1
[6] = target: T2, Tyrosine-protein phosphatase non-receptor type 11 (Mus musculus); assay: Inhibition of EGF-induced SHP2 activation in mouse embryonic fibroblasts by immunocomplex phosphatase assay; how it was run: as §2
[7] = target: Tyrosine-protein phosphatase non-receptor type 6 (Homo sapiens) (UniProt P29350); assay: Inhibition of GST-tagged SHP1
Sequence of Tyrosine-protein phosphatase non-receptor type 6 (Homo sapiens) (P29350 whole entry): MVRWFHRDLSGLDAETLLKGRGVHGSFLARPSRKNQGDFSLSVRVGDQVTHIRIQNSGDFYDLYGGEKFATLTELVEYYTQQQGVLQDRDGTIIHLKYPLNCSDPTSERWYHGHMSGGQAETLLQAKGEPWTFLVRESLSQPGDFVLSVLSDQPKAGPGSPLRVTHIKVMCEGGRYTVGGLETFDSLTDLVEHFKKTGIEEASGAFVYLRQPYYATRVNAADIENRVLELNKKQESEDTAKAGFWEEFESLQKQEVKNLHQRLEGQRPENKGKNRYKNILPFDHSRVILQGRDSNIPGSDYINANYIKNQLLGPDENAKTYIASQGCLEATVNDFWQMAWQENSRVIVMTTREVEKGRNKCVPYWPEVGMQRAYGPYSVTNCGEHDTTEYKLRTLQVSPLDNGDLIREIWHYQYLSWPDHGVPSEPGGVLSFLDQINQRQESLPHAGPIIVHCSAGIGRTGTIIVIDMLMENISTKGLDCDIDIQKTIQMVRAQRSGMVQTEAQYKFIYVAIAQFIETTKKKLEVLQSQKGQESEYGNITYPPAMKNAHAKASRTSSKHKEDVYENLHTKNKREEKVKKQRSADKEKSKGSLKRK

[8] = target: T4, Tyrosine-protein phosphatase non-receptor type 2 (Homo sapiens) (UniProt P17706); assay: Inhibition of GST-tagged TC-PTP
T4 sequence (whole entry): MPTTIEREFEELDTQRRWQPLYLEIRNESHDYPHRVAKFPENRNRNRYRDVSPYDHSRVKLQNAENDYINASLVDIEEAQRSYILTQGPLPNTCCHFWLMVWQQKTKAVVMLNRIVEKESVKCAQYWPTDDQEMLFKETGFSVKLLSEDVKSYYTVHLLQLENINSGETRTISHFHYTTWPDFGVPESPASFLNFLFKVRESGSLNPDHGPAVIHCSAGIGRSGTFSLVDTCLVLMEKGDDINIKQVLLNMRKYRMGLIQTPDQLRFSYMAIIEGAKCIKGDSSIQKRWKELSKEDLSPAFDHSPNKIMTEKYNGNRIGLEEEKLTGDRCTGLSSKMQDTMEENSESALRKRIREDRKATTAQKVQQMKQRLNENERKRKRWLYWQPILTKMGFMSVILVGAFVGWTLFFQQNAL

[9] = target: T5, Receptor-type tyrosine-protein phosphatase C (Homo sapiens) (UniProt P08575); assay: Inhibition of GST-tagged CD45
T5 sequence (whole entry): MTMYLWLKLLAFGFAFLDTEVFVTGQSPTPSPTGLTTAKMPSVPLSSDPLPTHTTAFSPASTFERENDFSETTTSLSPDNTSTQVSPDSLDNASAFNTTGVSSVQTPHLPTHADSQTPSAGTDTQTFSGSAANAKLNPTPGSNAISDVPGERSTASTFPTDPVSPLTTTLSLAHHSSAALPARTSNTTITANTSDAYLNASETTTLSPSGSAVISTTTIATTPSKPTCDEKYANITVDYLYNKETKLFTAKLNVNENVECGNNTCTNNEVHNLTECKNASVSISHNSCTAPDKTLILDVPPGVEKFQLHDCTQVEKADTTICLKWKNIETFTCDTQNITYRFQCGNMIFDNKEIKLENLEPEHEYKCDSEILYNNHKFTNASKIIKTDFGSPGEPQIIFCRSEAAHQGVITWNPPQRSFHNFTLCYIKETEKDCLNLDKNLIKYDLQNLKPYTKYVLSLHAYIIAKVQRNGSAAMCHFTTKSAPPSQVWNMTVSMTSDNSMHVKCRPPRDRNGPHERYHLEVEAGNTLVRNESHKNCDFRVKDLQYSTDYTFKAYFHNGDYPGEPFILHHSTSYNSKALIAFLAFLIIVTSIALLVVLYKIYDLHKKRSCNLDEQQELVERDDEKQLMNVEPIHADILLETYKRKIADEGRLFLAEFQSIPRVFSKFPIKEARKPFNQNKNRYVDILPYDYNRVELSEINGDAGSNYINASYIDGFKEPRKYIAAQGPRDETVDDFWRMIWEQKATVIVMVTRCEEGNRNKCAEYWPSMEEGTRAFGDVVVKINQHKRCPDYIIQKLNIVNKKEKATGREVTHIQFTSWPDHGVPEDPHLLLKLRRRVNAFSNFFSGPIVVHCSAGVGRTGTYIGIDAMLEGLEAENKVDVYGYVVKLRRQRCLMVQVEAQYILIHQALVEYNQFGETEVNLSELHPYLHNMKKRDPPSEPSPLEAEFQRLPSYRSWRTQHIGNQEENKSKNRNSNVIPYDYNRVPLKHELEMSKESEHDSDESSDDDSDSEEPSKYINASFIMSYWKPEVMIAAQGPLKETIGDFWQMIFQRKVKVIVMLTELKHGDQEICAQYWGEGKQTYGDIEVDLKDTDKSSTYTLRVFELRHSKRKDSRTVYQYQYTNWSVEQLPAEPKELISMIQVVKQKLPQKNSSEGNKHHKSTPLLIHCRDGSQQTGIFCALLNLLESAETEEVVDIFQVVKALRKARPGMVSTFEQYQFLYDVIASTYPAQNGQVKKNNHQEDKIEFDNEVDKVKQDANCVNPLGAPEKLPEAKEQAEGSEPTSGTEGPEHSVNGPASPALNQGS

[10] = target: T1, Tyrosine-protein phosphatase non-receptor type 11 (Homo sapiens); assay: Inhibition of GST-tagged SHP2 at 200 uM; how it was run: as §1
[11] = tested on: BaF3; assay: Antiproliferative activity against IL3-stimulated mouse BA/F3 cells assessed as decrease in cell growth after 72 hrs by MTS assay; assay type: functional, cell-based
How it was run: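 Ba/F3 (IL-3-dependent murine pro-B line) seeded at 2×10⁴ cells/well in RPMI-1640 with 10% FBS and mouse IL-3 (1 ng/mL), plus compound at 100 or 200 μM or DMSO. Cell number read by MTS after 72 h.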

| SMILES | Activity [1] | Activity [3] | inhibition [5] [%] | further results |
| --- | --- | --- | --- | --- |
| CCc1ccc(OCC(=O)Nc2ccc(S(N)(=O)=O)cc2)cc1 | Dose-dependent effect | inactive |  |  |
| NNc1ccc(S(=O)(=O)O)cc1 | Dose-dependent effect |  | 70 | Activity [7]: Active; Activity [8]: inactive; Activity [9]: inactive; Activity [10]: Active |
| CSc1ccc(C2C(C#N)=C(N)Oc3[nH]nc(-c4ccccc4Cl)c32)cc1 (stereo unspecified) | Dose-dependent effect | Active |  |  |
| NS(=O)(=O)c1ccc(CCNC(=O)c2ccc(Cn3c(=S)[nH]c4ccc(Br)cc4c3=O)cc2)cc1 | Dose-dependent effect | Active | 55 | Activity [2]: Active; Activity [4]: Active; Activity [11]: Active; Activity [6]: Active |
| O=C(CCCn1c(=O)c2cccn2c2cccnc21)NCc1ccccc1F | Dose-dependent effect |  | 45 |  |

Continued, in another order:

| Activity [1] | Activity [3] | inhibition [5] [%] | SMILES | further results |
| --- | --- | --- | --- | --- |
| Dose-dependent effect | Active | 50 | Cc1cc(C)c2c(c1)[nH]c1nnc(SCC(=O)NCc3cccs3)nc12 | Activity [2]: Active; Activity [4]: Active; Activity [6]: Active |
| Dose-dependent effect | inactive |  | CNC(=S)NNC(=O)CSCCS(=O)(=O)c1ccccc1 |  |
| Dose-dependent effect | inactive |  | NC(N)=NN[C@@H]1O[C@H](CO)[C@@H](O)[C@H](O)[C@H]1O |  |
| Dose-dependent effect |  | 40 | CNC(=S)NNC(=O)c1csc(-c2cccs2)n1 |  |
